Experiments:
[1] = target: T1, Alpha-1B adrenergic receptor (Homo sapiens, UniProt P35368); test: Displacement of [3H]prazosin from human Alpha-1B adrenoceptor expressed in CHO cells; assay type: cell-based
T1 sequence (P35368 whole entry): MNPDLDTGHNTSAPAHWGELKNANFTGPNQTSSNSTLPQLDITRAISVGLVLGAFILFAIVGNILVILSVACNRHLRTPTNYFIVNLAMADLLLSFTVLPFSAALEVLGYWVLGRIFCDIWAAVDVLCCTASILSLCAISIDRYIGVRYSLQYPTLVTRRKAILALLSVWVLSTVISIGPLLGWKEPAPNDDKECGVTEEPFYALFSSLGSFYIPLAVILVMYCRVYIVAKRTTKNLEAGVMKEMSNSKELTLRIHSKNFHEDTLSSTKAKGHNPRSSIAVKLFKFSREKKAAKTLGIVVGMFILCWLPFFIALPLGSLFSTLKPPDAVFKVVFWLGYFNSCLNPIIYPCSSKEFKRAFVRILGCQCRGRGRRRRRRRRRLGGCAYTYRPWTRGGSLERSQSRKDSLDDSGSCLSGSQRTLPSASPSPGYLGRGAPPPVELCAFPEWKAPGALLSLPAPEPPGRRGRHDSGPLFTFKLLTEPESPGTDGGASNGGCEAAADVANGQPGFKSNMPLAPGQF
Summary of the method: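 Membranes ([…], as printed) from CHO cells stably expressing the cloned human α1b subtype were incubated with 0.1–0.4 nM [³H]prazosin and competitor (1 pM up to the top concentration) in 50 mM Tris-HCl, pH 7.4, for 30 min at 25 °C. Non-specific binding was defined with phentolamine, and incubations ended by filtration. Ki was derived from IC50 by Cheng–Prusoff. Reported as pKi from 2–3 triplicate experiments.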

[2] = target: T2, Alpha-1D adrenergic receptor (Homo sapiens, UniProt P25100); test: Displacement of [3H]prazosin from human Alpha-1D adrenoceptor expressed in CHO cells; assay type: cell-based
T2 sequence (P25100 whole entry): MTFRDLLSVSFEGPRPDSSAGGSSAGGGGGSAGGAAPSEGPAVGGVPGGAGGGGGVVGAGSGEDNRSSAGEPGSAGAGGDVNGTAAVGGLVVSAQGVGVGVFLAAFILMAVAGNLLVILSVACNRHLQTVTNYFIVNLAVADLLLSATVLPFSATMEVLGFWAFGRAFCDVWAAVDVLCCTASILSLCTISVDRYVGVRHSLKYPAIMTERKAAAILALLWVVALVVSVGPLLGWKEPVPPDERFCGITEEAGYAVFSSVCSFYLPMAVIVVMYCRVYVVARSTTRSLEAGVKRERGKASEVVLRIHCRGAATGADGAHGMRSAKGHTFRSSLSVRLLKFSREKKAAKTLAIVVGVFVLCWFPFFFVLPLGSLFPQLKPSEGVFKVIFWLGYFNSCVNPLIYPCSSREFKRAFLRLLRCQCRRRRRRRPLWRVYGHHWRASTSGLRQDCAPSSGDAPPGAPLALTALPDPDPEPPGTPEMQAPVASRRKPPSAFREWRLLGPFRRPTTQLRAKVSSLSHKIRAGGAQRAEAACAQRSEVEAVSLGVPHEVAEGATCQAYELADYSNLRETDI
Summary of the method: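 Membranes ([…], as printed) from CHO cells stably expressing the cloned human α1d subtype were incubated with 0.1–0.4 nM [³H]prazosin and competing drug (1 pM upward) in 50 mM Tris-HCl, pH 7.4, for 30 min at 25 °C. Phentolamine defined non-specific binding. IC50 was converted to Ki by Cheng–Prusoff. Reported as pKi from 2–3 triplicate experiments.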

[3] = target: T3, Alpha-1D adrenergic receptor (Rattus norvegicus) (UniProt P23944); conditions: Wistar, Thoracic aorta
T3 sequence (whole entry): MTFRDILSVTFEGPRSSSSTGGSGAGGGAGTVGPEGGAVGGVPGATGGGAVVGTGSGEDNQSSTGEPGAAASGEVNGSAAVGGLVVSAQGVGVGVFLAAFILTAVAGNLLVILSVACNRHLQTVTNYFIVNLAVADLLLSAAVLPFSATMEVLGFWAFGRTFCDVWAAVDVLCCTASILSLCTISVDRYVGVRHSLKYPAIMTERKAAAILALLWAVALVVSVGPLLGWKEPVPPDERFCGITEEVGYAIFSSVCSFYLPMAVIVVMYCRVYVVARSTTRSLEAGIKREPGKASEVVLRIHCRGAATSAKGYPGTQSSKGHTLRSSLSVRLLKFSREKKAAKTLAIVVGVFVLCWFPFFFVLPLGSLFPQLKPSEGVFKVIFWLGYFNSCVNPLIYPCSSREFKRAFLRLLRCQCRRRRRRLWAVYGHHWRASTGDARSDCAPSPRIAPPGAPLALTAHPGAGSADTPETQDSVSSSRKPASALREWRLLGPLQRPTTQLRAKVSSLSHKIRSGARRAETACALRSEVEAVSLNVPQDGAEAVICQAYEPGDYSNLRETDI

[4] = target: T4, Alpha-1A adrenergic receptor (Rattus norvegicus) (UniProt P43140); test: Antagonist activity at alpha1A adrenoceptor in Wistar rat vas deferens assessed as noradrenaline induced contractions after 30 mins; assay type: functional, tissue-based
T4 sequence (whole entry): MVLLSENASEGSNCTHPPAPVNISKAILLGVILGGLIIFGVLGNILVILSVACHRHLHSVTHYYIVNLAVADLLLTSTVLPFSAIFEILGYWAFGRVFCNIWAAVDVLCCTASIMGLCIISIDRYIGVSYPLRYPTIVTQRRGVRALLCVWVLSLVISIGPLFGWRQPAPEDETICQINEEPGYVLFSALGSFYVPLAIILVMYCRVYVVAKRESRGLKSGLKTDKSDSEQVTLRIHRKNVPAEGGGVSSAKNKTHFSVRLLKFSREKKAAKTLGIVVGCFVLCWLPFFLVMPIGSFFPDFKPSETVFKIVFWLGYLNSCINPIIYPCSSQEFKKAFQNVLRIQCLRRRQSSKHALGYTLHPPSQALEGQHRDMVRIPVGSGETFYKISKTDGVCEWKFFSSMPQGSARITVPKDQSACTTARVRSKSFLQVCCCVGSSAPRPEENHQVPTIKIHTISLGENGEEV
Summary of the method: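 Prostatic portions (2 cm) of vas deferens from male Wistar rats (275–300 g) were held under 0.35 g tension in Tyrode solution at 37 °C with cocaine present. Tissues were equilibrated 45 min, primed twice with noradrenaline, then given a cumulative isotonic noradrenaline curve.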

[5] = target: T5, Alpha-1B adrenergic receptor (Rattus norvegicus) (UniProt P15823); test: Antagonist activity at Alpha-1B adrenoceptor in Wistar rat spleen assessed as phenylephrine induced contractions after 30 mins; assay type: functional, tissue-based
T5 sequence (whole entry): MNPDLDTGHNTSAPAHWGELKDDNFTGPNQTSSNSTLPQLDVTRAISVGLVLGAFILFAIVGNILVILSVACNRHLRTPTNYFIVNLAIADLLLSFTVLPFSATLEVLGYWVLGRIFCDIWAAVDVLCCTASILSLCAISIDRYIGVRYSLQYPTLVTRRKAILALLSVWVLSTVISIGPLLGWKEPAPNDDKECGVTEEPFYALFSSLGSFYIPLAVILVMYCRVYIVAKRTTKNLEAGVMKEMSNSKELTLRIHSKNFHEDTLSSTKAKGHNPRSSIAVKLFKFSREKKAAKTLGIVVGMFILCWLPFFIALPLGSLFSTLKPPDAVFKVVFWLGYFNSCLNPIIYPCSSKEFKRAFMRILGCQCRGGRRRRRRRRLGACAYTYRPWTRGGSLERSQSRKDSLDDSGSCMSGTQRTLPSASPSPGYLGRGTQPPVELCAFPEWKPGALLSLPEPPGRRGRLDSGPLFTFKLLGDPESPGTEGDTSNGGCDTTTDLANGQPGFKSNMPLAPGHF
Summary of the method: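 Spleen strips from male Wistar rats (275–300 g) were set up in a 20 mL bath of physiological salt solution (pH 7.4, 37 °C, 95% O2/5% CO2) under 1 g tension and equilibrated 2 h. Two cumulative phenylephrine curves were run, each followed by 30 min washing, then 30 min incubation with vehicle or antagonist before a third curve. Values are Schild pA2, or pKB where slopes were nonparallel; 4–6 experiments.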

CCOc1ccccc1OCCN[C@H](C)Cc1ccc(OC)c(S(N)(=O)=O)c1 [TAMSULOSIN]
Ki [1]: 0.631 nM | Ki [2]: 0.1 nM | pKb [3]: 10 | pKb [4]: 9.46 | pKb [5]: 9.3

Source: ChEMBL document CHEMBL1629492 (Eur J Med Chem, 2010)
